Our source for the yeast fitness values is the RNAGym collection of RNA variant scans (doi:10.1126/science.aae0568).

B1: tRNA (parent)
chain: GUUCCGUUGGCGUAAUGGUAACGCGUCUCCCUCCUAAGGAGAAGACUGCGGGUUCGAGUCCCGUACGGAACG

Variants at the floor of the assay were thinned out. Bounds are passed on as bounds.

In this data set the parent is B1. Nature of the data set: yeast fitness relative to wild type (ratio to wild type); higher = fitter; tRNA-Arg(CCU), competitive growth, 37 C, YPD. The procedure, abridged: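 Changes in genotype frequencies gave Darwinian fitness relative to wild type. Frequencies were read by 100-nucleotide paired-end sequencing of gene amplicons before and after pooled Saccharomyces cerevisiae strains, carrying tRNA-Arg(CCU) gene variants at the native locus, were competed in YPD at 37°C for 24 hours in six replicates. A genotype was kept only with ≥ 100 starting reads, and estimates < 0.5 were set to 0.5.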
For GUUCCGUUGGCGUAAUGGUAACGCGUCUCCCUCUUAGGGAGAAGACUGCGGGUUCGAGUCCAGUACGGAACG, the yeast fitness was no more than 0.5.

In the case of GUUCCGUUGGGGUAAUGAUAACGCGUCUCCCUCCUAAGGAGAAUACUGCGGGUUCGAGUCCCGUCCGGAACG, the yeast fitness is no more than 0.5.

As for GUUCCGUUGGCGUAAUGGUAAUGAGUUUCCCUCCUAAGGAGACGACUGCGGGUUCGAGUCCCGUACGGAACG, the yeast fitness was no more than 0.5.

As for GUCCCGUUGGCGAAAUGGUAACGCGUCUCCUUCCUAAGGAAAAGACUGCGGGUUCGAGUCCCGUACGGACCG, the yeast fitness amounted to 0.639.

For the variant GUUCCGUUGCCGUAAUGGUACCGCGGCUCCCUCUUAAGGGGAAGACUGCGAGUUCGAGUCCCGUACGGAACG, the yeast fitness was 0.598.

As for GUUCCGUUGGCGUAAUGGUAACGCGUCUCCCUCCUAAGGAGCAGACUGCGGGUUCGAGUCCCGUACGCAACG, the yeast fitness amounted to 0.657.

With GUUUGGUUGACGUAAUGGUAACGUGUCUCCCUCCUCAGGAGAAGACUGCGGGUUCAAGUCCCGUACGGAACG, the yeast fitness came out at 0.651.

In the case of GUUCCGUUGGCGUAAUGGUAACGCGUCUCCCUCCUAAGGAGAAGACUGCGGGUUCGAGUCCGCUUCGGAACG, the yeast fitness is no more than 0.5.

Consider GUUCCGUUGGCGUAAUGGUAACGCAUCUCCCUCCUAUGGAGAAGACUGCGGGUUCAAGUCCCGUAUGGAACG, for which the yeast fitness was no more than 0.5.

Regarding GUUCCGUUGGCGAAAUGGUAACGCCUCUCCCUCCUAAGGAGAAGGCUGCGGGUUCGGGUCCCGUACGGAACG, the yeast fitness is no more than 0.5.

GUCCCGUUGGCGUAAUGGUCACCCGUCUCCCUCCUAAGGAGAAGACUGCGGGUUCCAGUCCCGUACGGAACG: the yeast fitness was no more than 0.5.

As to GUUCCGUUGGCGUAAUGGUAAGGCGUGUCCCUCCUAAGGAGAUGCCUGCGGGUACGAGUCCCGUACGGAACG, the yeast fitness is no more than 0.5.

With GCUCAGUUGCCAUAAUGGUAACACGUCUCCCUCCUAAGGAGAAGACUGCGGGUUCGAGUCCCGUACGGAACG, the yeast fitness was no more than 0.5.

With GUUCCCGUGGCGUAAUCGUAACGCGUCUCCCUCCUAAGGAGAAGACUGCGGGUUCGAGUCCCGUACGGAACG, the yeast fitness is 0.525.

GUUCCGUUGCCGUAAUGGUACCGCGUAUCCCUCAUAAGGAGAAGACUGGGGGUUCGAGUCCCGUGCGGAACG: the yeast fitness is no more than 0.5.

Regarding GUUCCGUUGGCGUAAUGGUAGCGCCUCUACCUCCUAAGGAGAAGACUGCGGGUUCGAAUCCCGUACGGAACG, the yeast fitness was determined as 0.54.

As for GUUCCGUUGGCGUUAUGGUAACGUGUCUCCCUCUUAAGGAGAAGACUGGGGGUUCGAGUCCCGUACGGAACG, the yeast fitness is no more than 0.5.

GUUCCGUUGGCGUAAUGGUAACGCGUCUCCCUCCUAAGGAGAAGACUGCGCGUUCGUGUCCCGUACGGAACG: the yeast fitness was determined as 0.691.

GUUCCCUUGGCGUAAUGGUAAAGCGUCUCCCUCAUAAGGAGAAGACUGCGGGUUCGAGUCCCGUACGGACCG: the yeast fitness stood at 0.525.

As for GUUCCGUUGGCGUAAUGGUAACGCGUCUCCCUCCUAACGAGAAGACUGCGGGUUCGAGUCCCGUGCGGAACG, the yeast fitness came to 0.771.

In the case of GUUCAGUUGGCGUAAUGGUAACGCGUCUCCCUCCUAAGGAGAAGACUGCGGGUUUGAGUCCCGUACGGAACG, the yeast fitness amounted to 0.707.

For the variant GUUCCGUUGCCGUUAUGGUAACGCGUCUCCCUCCUAAGGAGAAGACUGCGGGUUCGAGUCCUGUACUGAACG, the yeast fitness was no more than 0.5.

Turning to GUUCCGUUGGCGUAAUGGUAACGCGUCACCCUCCUAAGGAGGAGACUGCGGGUUCGGGUCCCGUACGGAACG, the yeast fitness is no more than 0.5.

With GUUCCGUUGGCGUAAUGGUAACUCGUCUCCCUCCUAAGGGGAAGACUGCGGGUUCGAGUCCCGUACGGAACG, the yeast fitness was determined as 0.682.

Take GUUCCGUUGGCAUAAUGGUAACGGGUCUCCCUGCUCCGGAGCAGACUGCGGGUUCGAGUCCCGUUCGGAACG: the yeast fitness is no more than 0.5.

GUUCAGUUGGCGUAAUGGUAAUGCGUCUCCCUCCUAAGGAGAAGACUGCGGGCUCGAGGCGUGUACGGAACG: the yeast fitness was no more than 0.5.

On to GUUCCGUUGGCGUAAUGGUAACGCGUCUCCCUCCUAAGGAGAUGACUACGGGUUCCUGUCCCGUACGGAACG, for which the yeast fitness came to 0.693.

On to GUUCCGUUGGCGUAAUGGGAACGCGUCUCCCUUUUAAGGAGAAGACUGCGGGUUCGAGUCCCGUACGGAACG, for which the yeast fitness is no more than 0.5.

GUUCCGUUGGCGUAAUGGUAACGCGUUUCCCUCCUGAGGAGAAGACGGCAGGUUCGAGUCCCGUACGGAACG: the yeast fitness is no more than 0.5.

Take GUUCCGUUGGCGUAAUGGCAACGCGUCUCGCUCCUAAGGCGAAGACUGCGAGUUCGAGUCACGUACGGAACG: the yeast fitness turned out to be 0.696.

Consider GUUCCGUUGGCGUCAUGGUAACGCGUCUCCCUCCUAAGGAGAAGACUGCGGGUUCGAGUCCCGUAGGCAACG, for which the yeast fitness is no more than 0.5.

Take GGUCCAUUGGCGUAAUGGUAACGCGUCUCCCUCCUAAGGAGAAGACUGCGGGGGAGAGUCCCGUACGGAACG: the yeast fitness was no more than 0.5.

In the case of GUUCGGUUGGCGUAAUGGUAACGCGUCUCCCUCCUAAGGCGAAGACUGCGGGUUCGAGUCCCGUACGGAGCG, the yeast fitness worked out at 0.543.

For the variant GUUCCGUUCGCGUAAUGGAAACGCGUCUCCCUCCUAAGGAGAAGACUGCGGGUUCGAAUCCCGUGCGGAACG, the yeast fitness is no more than 0.5.

Turning to GUUCCGUUGGCGUAAUGCUAACGUGUCUCCCUCCUAAGGAGACGAUUGCGGGUUCGAGUCCCCUAUGGAACG, the yeast fitness was no more than 0.5.

Consider GUUCCGUUGGCGUAAUAGUAACGCGUCUCCCUCCUAAGGAGAAGACUGCGGGUUCGAGUAACGUACGGAACG, for which the yeast fitness is no more than 0.5.

Take GUUCCGUUGGCGUAAUGGUGACGCGUCUCCCUCUUAAAGAGAGGACUGCGGGUUCGAGUCCCGUACGUAACG: the yeast fitness was no more than 0.5.
